# Source: PubChem (several laboratories)
# NPY2 pot ag – NPY-Y2 potentiators or agonists, primary screen, cell-based | cells expressing NPY-Y2, potentiator/agonist read-out | activation, % at 3.6 µM | actives 0.45% (n = 220,000); in the data active means activation above about 27%;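 further: cells stimulated with NPY near EC25 plus isoproterenol at EC100; 0% = vehicle plus submaximal agonist and 100% = vehicle plus saturating agonist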
# NPY-Y1 PAM-ag – NPY-Y1 receptor potentiators or agonists, primary screen, cell-based | actives 0.37% (n = 220,000) | activation, % at 3.6 µM | NPY-Y1 expressing cells, potentiator/agonist activation; in the data active means activation above about 33%, passing the limit was not always enough;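 further: cells stimulated with NPY at EC10 then isoproterenol at EC100; 0% = low agonist plus stimulus and 100% = saturating agonist plus stimulus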
# NPY-Y1 antag – NPY-Y1 receptor antagonists, primary screen, cell-based | Neuropeptide Y receptor type 1 (Homo sapiens), P25929 | HEK293-CNG Y1 cells, membrane potential fluorescence; NPY at EC95, then isoproterenol | inhibition, % at 3.6 µM | actives 1% (n = 200,000) | AID 1040, 2008;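 active means inhibition above the campaign mean inhibition of all tested compounds plus 3 SD, cut at about 20% in these data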;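 further: 0% = DMSO wells given NPY plus isoproterenol and 100% = isoproterenol alone without NPY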
#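 Material: HEK293 Y1/CNG channel cell line | Also added: NPY (25 nM), isoproterenol (1 µM), Ro 20-1724 (25 µM) | Compound: One concentration, 3.6 µM, in 0.4% DMSO | Schedule: 3 h dye uptake, 1 h room-temperature compound, 45 min post-isoproterenol | Signal: Membrane-potential fluorescent dye readout | Read-out: % inhibition of NPY effect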
# NPY-Y2 antag – NPY-Y2 receptor antagonists, primary screen, cell-based. inhibition, % at 2.7 µM. NPY-Y2 expressing cells, antagonist mode. actives 0.99% (n = 140,000). Neuropeptide Y receptor type 2 (Homo sapiens), P49146; in the data active means inhibition above about 17%;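 further: 0% = vehicle with agonist challenge and 100% = reference antagonist with challenge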
# Cl transport mod – KCC2 cotransporter modulators, thallium flux, primary screen, cell-based, HEK293 KCC2, FluoZin-2 fluorescence, MLSMR. Solute carrier family 12 member 5 (Homo sapiens), Q9H2X9. B-score of Tl+ flux slope (higher = more flux/activation; lower = inhibition) at 10 µM. actives 2.2% (n = 190,000). AID 1456, 2008. KCC2 cells, thallium flux FluoZin-2 fluorescence;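 active means thallium flux slope and its plate-corrected score both differing from the plate sample mean at a set confidence after two filtering rounds, in either direction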;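 further: slope of fluorescence scaled to starting intensity during 10 to 20 s after thallium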
# Target sequence (Q9H2X9 whole entry, looked up): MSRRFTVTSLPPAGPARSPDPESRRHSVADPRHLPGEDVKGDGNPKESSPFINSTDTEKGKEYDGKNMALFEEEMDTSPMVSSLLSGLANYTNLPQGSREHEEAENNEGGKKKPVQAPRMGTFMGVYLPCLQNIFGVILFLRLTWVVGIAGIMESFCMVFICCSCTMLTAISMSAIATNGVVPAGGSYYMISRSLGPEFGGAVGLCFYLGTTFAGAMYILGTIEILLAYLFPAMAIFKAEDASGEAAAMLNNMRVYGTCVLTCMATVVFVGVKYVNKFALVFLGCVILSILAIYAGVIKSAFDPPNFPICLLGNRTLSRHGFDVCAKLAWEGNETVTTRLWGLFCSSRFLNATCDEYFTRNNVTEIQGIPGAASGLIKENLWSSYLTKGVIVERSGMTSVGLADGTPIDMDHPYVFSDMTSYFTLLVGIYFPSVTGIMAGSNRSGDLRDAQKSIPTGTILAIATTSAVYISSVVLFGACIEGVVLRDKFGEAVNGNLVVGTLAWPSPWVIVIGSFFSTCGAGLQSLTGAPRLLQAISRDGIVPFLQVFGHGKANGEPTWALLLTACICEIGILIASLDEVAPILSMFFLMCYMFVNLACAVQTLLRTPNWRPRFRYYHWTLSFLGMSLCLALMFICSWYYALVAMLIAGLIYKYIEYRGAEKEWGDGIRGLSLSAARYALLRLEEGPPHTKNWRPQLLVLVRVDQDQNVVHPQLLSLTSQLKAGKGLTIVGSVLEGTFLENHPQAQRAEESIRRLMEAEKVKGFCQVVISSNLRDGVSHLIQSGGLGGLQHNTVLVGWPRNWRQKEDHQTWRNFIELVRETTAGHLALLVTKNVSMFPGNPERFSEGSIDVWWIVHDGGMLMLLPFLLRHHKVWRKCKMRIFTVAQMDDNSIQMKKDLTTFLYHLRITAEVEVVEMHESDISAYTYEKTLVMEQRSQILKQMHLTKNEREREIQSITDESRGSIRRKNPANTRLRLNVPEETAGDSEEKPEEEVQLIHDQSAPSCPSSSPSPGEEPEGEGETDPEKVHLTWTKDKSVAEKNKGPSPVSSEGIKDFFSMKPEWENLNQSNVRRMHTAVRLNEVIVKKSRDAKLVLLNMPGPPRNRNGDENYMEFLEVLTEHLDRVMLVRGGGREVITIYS
# Furin inhibitor – human furin inhibitors, primary screen, biochemical, fluorescence intensity. P09958. purified furin, fluorogenic substrate cleavage. inhibition, % at 20 µM or 30 µM. actives 0.061% (n = 220,000). AID 463115, 2010; in the data active means inhibition above about 25%
# KCC2 secondary – KCC2 modulators in sodium-free buffer, confirmation, cell-based, HEK293 KCC2, thallium flux, secondary assay. FluoZin2 fluorescence; active compounds read high. shares compounds with Cl transport mod. actives 15% (n = 3,700). normalised thallium flux (F/F0 slope) at 10 µM;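 active means thallium flux slope above the same plate's solvent-only control mean plus 3 SD; inconclusive means the two replicate wells disagree; inactive means no significant difference from solvent-only control wells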
# KCC2 bumet counter – thallium flux persisting under bumetanide in KCC2 cells, confirmation, counter-screen for KCC2 modulator project, cell-based, HEK293 KCC2, FluoZin2, secondary assay 3 | shares compounds with Cl transport mod | HEK293-KCC2 + bumetanide/ouabain; active compounds read high | normalized thallium flux at 10 µM | actives 49% (n = 3,700);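 active means thallium entry rate above the same plate's blocked-transporter control wells by more than 3 SD; inconclusive means the two repeat wells disagree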;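 further: raw slope of fluorescence over initial fluorescence between 10 and 20 s after thallium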
# KCC2 sec2 – KCC2 modulators without ouabain present, confirmation, cell-based, HEK293 KCC2, thallium flux, FluoZin2, secondary assay 2; AID 1715, 2009; actives 23% (n = 3,700); normalized thallium flux at 10 µM; shares compounds with Cl transport mod; thallium flux FluoZin2 fluorescence; actives lie on both sides; F/F0 rise rate, 10–20 s post-thallium;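 active means thallium flux slope more than 3 SD above or below the plate's solvent-only control mean, mostly below; inconclusive means the two repeat wells disagreed; inactive means no significant shift from solvent-only controls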;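 further: raw slope with 0.1% DMSO as baseline and bumetanide as block control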
# HEK counter1 – thallium flux modulation in parental HEK cells, confirmation, counter-screen for KCC2 modulator project, cell-based, counterscreen 1. actives 46% (n = 3,700). AID 1716, 2009. shares compounds with Cl transport mod. thallium flux rate (normalised fluorescence) at 10 µM. HEK293 parental cells, thallium flux FluoZin2, ouabain; baseline-ratio fluorescence slope, 10–20 s after thallium;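 active means thallium flux rate significantly above the same plate's solvent-only control wells, beyond their mean plus 3 SD; inconclusive means the two replicate wells gave conflicting results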
# KCC2 retest ouab – KCC2 inhibitors and activators, ouabain retest, confirmation, HEK-KCC2 cells; shares compounds with Cl transport mod; HEK293-KCC2, thallium flux FluoZin2 fluorescence; bidirectional: low = inhibitor, high = activator; raw Tl+ flux slope (below DMSO = inhibition, above = activation) at 10 µM; actives 48% (n = 3,700);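 active means thallium flux slope beyond 3 SD from same-plate DMSO control mean in most replicates, usually higher, sometimes lower; inconclusive means repeat tests gave conflicting results; inactive means no significant difference from controls in most replicates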;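 further: slope of initial-normalized fluorescence between seconds 10 and 20 after thallium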
# HEK293 Tl flux2 – native HEK Tl+ uptake effects, second counter-screen – HEK cells, counterscreen 2, counter-screen for KCC2 modulator project, confirmation | shares compounds with Cl transport mod | actives 33% (n = 3,700) | thallium flux slope at 10 µM | HEK293 parental, thallium flux FluoZin-2 fluorescence slope;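 active means thallium flux slope above the same plate's solvent-control mean plus 3 SD in both duplicate wells; inconclusive means duplicate wells that disagreed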;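 further: run without ouabain in cells lacking the KCC2 cotransporter; slope of fluorescence scaled to its starting value between 10 and 20 s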
# Active calls of the source: *; u = inconclusive; x = no result shown. Compounds with a hit are over-represented: about 3.7% of the library has one in this group of screens.
SMILES,NPY2 pot ag,NPY-Y1 PAM-ag,NPY-Y1 antag,NPY-Y2 antag,Cl transport mod,Furin inhibitor,KCC2 secondary,KCC2 bumet counter,KCC2 sec2,HEK counter1,KCC2 retest ouab,HEK293 Tl flux2
COc1ccccc1C(=O)NNC(=O)C(=O)NC(C)C,-4,3,1,x,4.3*,-28,0.014*,0.02*,0.029,0.011*,u,0.011*
CCN(CC)S(=O)(=O)c1ccc(N2CCOCC2)c(NC(=O)Cc2cccc3ccccc23)c1,6,-1,5,2,-1.5,-7,x,x,x,x,x,x
COC(=O)C1C(c2ccc(OC)cc2)C(C(=O)OC)S(=O)(=O)C(CCN2CCCCC2)S1(=O)=O (stereo unspecified),-7,-7,4,x,-0.033,-23,x,x,x,x,x,x
S=C(NCc1ccco1)N/N=C/c1ccccc1Cl,-4,-3,9,7,7.3*,-14,0.0089,0.018*,0.031,0.0095*,0.034*,u
c1ccc(N2CCN(c3ccccc3)C2c2cccs2)cc1,6,11,5,1,-5.5*,-33,0.0091,0.0052,0.029,0.0076,0.022,0.011
CCOc1cc(C2NN=C(c3ccccc3)S2)ccc1OCc1ccccc1Cl (stereo unspecified),2,6,4,3,6*,-23,0.0085,0.0045,0.031,0.0077,0.019,0.01
CC1CC(C)CN(c2cc(N(C)CCO)c([N+](=O)[O-])c3nonc23)C1 (stereo unspecified),-2,-20,1,x,0.12,-5,x,x,x,x,x,x
CN(C)CCCOC(=O)COc1ccc(Br)cc1,-1,-30,x,x,0.62,-16,x,x,x,x,x,x
COc1cc(/C=C2\SC(=S)N(NS(=O)(=O)c3ccc(C)cc3)C2=O)cc(OC)c1OC,-10,-23,x,x,7.8*,0,0.009,0.022*,0.03,0.014*,0.021,0.011
CCc1ccc(C(=O)COC(=O)c2cc([N+](=O)[O-])ccc2NCCO)cc1,12,7,-9,-3,-4.3*,-4,0.0062,0.0053,0.023*,0.0081,0.015*,0.011
O=S(=O)(N/N=C\c1ccc(-c2ccccc2Cl)o1)c1ccccc1,-18,-40,7,9,-2.2,-7,x,x,x,x,x,x
CCOc1nc(-c2ccc(OC)cc2)ccc1-c1noc(-c2cccnc2)n1,-14,-13,4,-2,-0.063,-14,x,x,x,x,x,x
